ChEMBL document CHEMBL1765023, “Acetyl analogs of combretastatin A-4: synthesis and biological studies” (Bioorg Med Chem, 2011)

What was measured:
[1] = test system: NCI-H226; assay: Growth inhibition of human NCI-H226 cells after 48 hrs by sulforhodamine B assay; assay type: functional; details: NCI-H226, 48 h
Method in brief: (§1)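 NCI 60 human cancer cell line screen run at the National Cancer Institute. Cells had 48 h continuous exposure, and proliferation was read by sulforhodamine B staining. GI50 (50% growth inhibition) was taken from dose–response curves.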

[2] = test system: HCT-15; assay: Growth inhibition of human HCT15 cells after 48 hrs by sulforhodamine B assay; assay type: functional; details: HCT-15, 48 h; method in brief: as §1
[3] = test system: HOP-62; assay: Growth inhibition of human HOP62 cells after 48 hrs by sulforhodamine B assay; assay type: functional; details: HOP-62, 48 h; method in brief: as §1
[4] = test system: ACHN; assay: Growth inhibition of human ACHN cells after 48 hrs by sulforhodamine B assay; assay type: functional; method in brief: as §1
[5] = Growth inhibition of human […] cells after 48 hrs by sulforhodamine B assay; assay type: functional; method in brief: as §1
[6] = test system: SK-MEL-2; assay: Growth inhibition of human SK-MEL-2 cells after 48 hrs by sulforhodamine B assay; assay type: functional; details: SK-MEL-2, 48 h; method in brief: as §1
[7] = test system: HOP-92; assay: Growth inhibition of human HOP92 cells after 48 hrs by sulforhodamine B assay; assay type: functional; details: HOP-92, 48 h; method in brief: as §1
[8] = test system: NCI-H522; assay: Growth inhibition of human NCI-H522 cells after 48 hrs by sulforhodamine B assay; assay type: functional; details: NCI-H522, 48 h; method in brief: as §1
[9] = Ratio of EC50 for microtubule depolymerization in […] cells to IC50 for human MDA-MB-435 cells
[10] = test system: HL-60(TB); assay: Growth inhibition of human HL-60(TB) cells after 48 hrs by sulforhodamine B assay; assay type: functional; details: HL-60, 48 h
Method in brief: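 NCI 60 human cancer cell line panel, tested at the National Cancer Institute. Continuous 48 h drug exposure, with proliferation read by sulforhodamine B staining. Dose–response curves gave GI50 (concentration inhibiting growth by 50%), TGI (total growth inhibition) and LC50.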

[11] = test system: U-251; assay: Growth inhibition of human U251 cells after 48 hrs by sulforhodamine B assay; assay type: functional; details: U-251, 48 h
Method in brief: (§2)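 Tested in the NCI 60 human cancer cell line panel. Cells were exposed continuously for 48 h and proliferation was read by sulforhodamine B staining. GI50 (concentration for 50% growth inhibition), TGI (total growth inhibition) and LC50 were taken from dose–response curves.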

[12] = test system: Mus musculus; assay: Toxicity in DBA2 mouse assessed as change in white blood count at 75 mg/kg, ip QD administered on alternate days for 17 days measured on day 23 relative to control; assay type: organism-based; design: dose 75 mg/kg, route intraperitoneal; details: in vivo, 408 h
Method in brief: (§3)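 Healthy female DBA2 mice, 5–7 weeks old, five per group, received 75 mg/kg ip on days 1, 5, 9, 13 and 17. Vehicle was PET (PEG400/ethanol/Tween 80, 6:3:1), 5% glucose and DMSO, with final ethanol 15% and DMSO 10%. Controls received 100 µL vehicle. Body weight was measured every other day. At sacrifice on day 23, blood counts (hematocrit, WBC, granulocytes, platelets) and liver, kidney and spleen appearance and weight were assessed.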

[13] = test system: A498; assay: Growth inhibition of human A498 cells after 48 hrs by sulforhodamine B assay; assay type: functional; details: A498, 48 h; method in brief: as §1
[14] = test system: UACC-257; assay: Growth inhibition of human UACC257 cells after 48 hrs by sulforhodamine B assay; assay type: functional; details: UACC-257, 48 h; method in brief: as §2
[15] = test system: Mus musculus; assay: Toxicity in DBA2 mouse assessed as change in color, weight and size in spleen at 75 mg/kg, ip QD administered on alternate days for 17 days measured on day 23 relative to control; assay type: organism-based; design: dose 75 mg/kg, route intraperitoneal; details: in vivo, 408 h; method in brief: as §3
[16] = Growth inhibition of human Hs 578T cells after 48 hrs by sulforhodamine B assay; assay type: functional; method in brief: as §1
[17] = test system: A549; assay: Growth inhibition of human A549 cells after 48 hrs by sulforhodamine B assay; assay type: functional; details: A549, 48 h; method in brief: as §1
[18] = test system: CCRF-CEM; assay: Growth inhibition of human CCRF-CEM cells after 48 hrs by sulforhodamine B assay; assay type: functional; method in brief: as §1
[19] = test system: SNB-19; assay: Growth inhibition of human SNB19 cells after 48 hrs by sulforhodamine B assay; assay type: functional; details: SNB-19, 48 h; method in brief: as §2
[20] = test system: OVCAR-4; assay: Growth inhibition of human OVCAR4 cells after 48 hrs by sulforhodamine B assay; assay type: functional; details: OVCAR-4, 48 h; method in brief: as §1
[21] = Growth inhibition of human NCI-ADR-RES cells after 48 hrs by sulforhodamine B assay; assay type: functional; method in brief: as §1
[22] = test system: 786-0; assay: Growth inhibition of human 786-0 cells after 48 hrs by sulforhodamine B assay; assay type: functional; details: 786-0, 48 h; method in brief: as §1
[23] = test system: RXF 393; assay: Growth inhibition of human RXF393 cells after 48 hrs by sulforhodamine B assay; assay type: functional; details: RXF 393, 48 h; method in brief: as §1
[24] = test system: UO-31; assay: Growth inhibition of human UO31 cells after 48 hrs by sulforhodamine B assay; assay type: functional; details: UO-31, 48 h; method in brief: as §2
[25] = test system: UACC-62; assay: Growth inhibition of human UACC62 cells after 48 hrs by sulforhodamine B assay; assay type: functional; details: UACC-62, 48 h; method in brief: as §2
[26] = test system: B16; assay: Cytotoxicity against mouse B16 cells by MTT assay; assay type: functional, cell-based
[27] = test system: SF-539; assay: Growth inhibition of human SF539 cells after 48 hrs by sulforhodamine B assay; assay type: functional; details: SF-539, 48 h; method in brief: as §1
[28] = test system: OVCAR-5; assay: Growth inhibition of human OVCAR5 cells after 48 hrs by sulforhodamine B assay; assay type: functional; details: OVCAR-5, 48 h; method in brief: as §1
[29] = test system: T47D; assay: Growth inhibition of human T47D cells after 48 hrs by sulforhodamine B assay; assay type: functional; method in brief: as §2
[30] = test system: Mus musculus; assay: Toxicity in DBA2 mouse assessed as change in body weight at 75 mg/kg, ip QD administered on alternate days for 17 days measured on day 23 relative to control; assay type: organism-based; design: dose 75 mg/kg, route intraperitoneal; details: in vivo, 408 h; method in brief: as §3
[31] = test system: M14; assay: Growth inhibition of human M14 cells after 48 hrs by sulforhodamine B assay; assay type: functional; details: M14, 48 h; method in brief: as §1
[32] = test system: SK-MEL-5; assay: Growth inhibition of human SK-MEL-5 cells after 48 hrs by sulforhodamine B assay; assay type: functional; details: SK-MEL-5, 48 h; method in brief: as §1
[33] = test system: Malme-3M; assay: Growth inhibition of human MALME-3M cells after 48 hrs by sulforhodamine B assay; assay type: functional; details: read-out: pTGI; method in brief: as §1
[34] = test system: PC-3; assay: Growth inhibition of human PC3 cells after 48 hrs by sulforhodamine B assay; assay type: functional; details: PC-3, 48 h; method in brief: as §1
[35] = test system: CAKI-1; assay: Growth inhibition of human Caki1 cells after 48 hrs by sulforhodamine B assay; assay type: functional; details: CAKI-1, 48 h; method in brief: as §1

With COc1ccc(/C=C(/C(C)=O)c2cc(OC)c(OC)c(OC)c2)cc1O the GI50 [1] was 1 µM, the TGI ([1]; read-out: pTGI) was > 100 µM and the GI50 [2] was 0.398 µM. For the same molecule, the TGI ([2]; read-out: pTGI) was > 100 µM, the GI50 [3] was 0.589 µM and the TGI ([3]; read-out: pTGI) was > 100 µM. For the same molecule, the GI50 [4] was 1.23 µM, the TGI ([4]; read-out: pTGI) was > 100 µM and the GI50 [5] was 0.661 µM. For the same molecule, the TGI ([5]; read-out: pTGI) was > 100 µM, the GI50 [6] was 0.513 µM and the TGI ([6]; read-out: pTGI) was > 100 µM. For the same molecule, the GI50 [7] was 3.31 µM, the TGI ([7]; read-out: pTGI) was > 100 µM and the GI50 [8] was 0.135 µM. The TGI ([8]; read-out: pTGI (converted)) was 0.537 µM, the Ratio [9] was 10 and the GI50 [10] was 0.0372 µM. The GI50 [11] was 0.324 µM, the TGI ([11]; read-out: pTGI) was > 100 µM and the Activity [12] was “Non-toxic”. It also gave a GI50 [13] of 0.0676 µM, a TGI ([13]; read-out: pTGI (converted)) of 0.55 µM and a GI50 [14] of 0.186 µM. For the same molecule, the TGI ([14]; read-out: pTGI) was > 100 µM, the Activity [15] was “Non-toxic” and the GI50 [16] was 0.0891 µM. The TGI ([16]; read-out: pTGI (converted)) was 74.1 µM, the GI50 [17] was 0.468 µM and the TGI ([17]; read-out: pTGI) was > 100 µM. The GI50 [18] was 0.398 µM, the TGI ([18]; read-out: pTGI) was > 100 µM and the GI50 [19] was 0.676 µM. For the same molecule, the TGI ([19]; read-out: pTGI) was > 100 µM, the GI50 [20] was 0.933 µM and the TGI ([20]; read-out: pTGI) was > 100 µM. For the same molecule, the GI50 [21] was 0.11 µM, the GI50 [22] was 0.562 µM and the TGI ([22]; read-out: pTGI (converted)) was 44.7 µM. The GI50 [23] was 0.219 µM, the GI50 [24] was 0.575 µM and the TGI ([24]; read-out: pTGI) was > 100 µM. The GI50 [25] was 0.151 µM, the TGI ([25]; read-out: pTGI) was > 100 µM and the IC50 [26] was 3.5 µM. The GI50 [27] was 0.302 µM, the TGI ([27]; read-out: pTGI) was > 100 µM and the GI50 [28] was 4.27 µM. For the same molecule, the TGI ([28]; read-out: pTGI) was > 100 µM, the GI50 [29] was 100 µM and the TGI ([29]; read-out: pTGI) was > 100 µM. The Activity [30] was “Non-toxic”, the GI50 [31] was 0.209 µM and the TGI ([31]; read-out: pTGI) was > 100 µM. For the same molecule, the GI50 [32] was 0.132 µM, the TGI ([32]; read-out: pTGI (converted)) was 3.09 µM and the TGI [33] was > 100 µM. For the same molecule, the GI50 [34] was 0.191 µM, the TGI ([34]; read-out: pTGI) was > 100 µM and the GI50 [35] was 0.186 µM. It also gave a TGI ([35]; read-out: pTGI (converted)) of 19.5 µM.
